ChEMBL document CHEMBL1148251, “Syntheses of sphingosine-1-phosphate analogues and their interaction with EDG/S1P receptors” (Bioorg Med Chem Lett, 2004)

Tests used:
Format in all cases: cell-based
[1] = target: Sphingosine 1-phosphate receptor 3 (Homo sapiens) (UniProt Q99500); assay: Percent binding affinity to displace radioligand [3H]SIP from EDG-3/S1P3 receptors expressed in CHO cells
How it was run: (§1)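 Whole transfected CHO cells (Edg-1, Edg-3 or Edg-5; mock-transfected control), confluent, rinsed twice in ice-cold buffer (20 mM Tris–HCl pH 7.5, 100 mM NaCl, 15 mM NaF, 0.4% BSA), then held on ice 90 min with 2 nM [3H]-S1P ± 1 µM test ligand. Unbound label washed off, cells solubilized in SDS/NaOH/Na2CO3, bound radioactivity counted by liquid scintillation; duplicate determinations, mean ± SD.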

[2] = target: Sphingosine 1-phosphate receptor 2 (Homo sapiens) (UniProt O95136); assay: Percent binding affinity to displace radioligand [3H]-SIP from EDG-5/S1P2 receptors expressed in CHO cells; how it was run: as §1
Sphingosine 1-phosphate receptor 2 (Homo sapiens), sequence (O95136 whole entry): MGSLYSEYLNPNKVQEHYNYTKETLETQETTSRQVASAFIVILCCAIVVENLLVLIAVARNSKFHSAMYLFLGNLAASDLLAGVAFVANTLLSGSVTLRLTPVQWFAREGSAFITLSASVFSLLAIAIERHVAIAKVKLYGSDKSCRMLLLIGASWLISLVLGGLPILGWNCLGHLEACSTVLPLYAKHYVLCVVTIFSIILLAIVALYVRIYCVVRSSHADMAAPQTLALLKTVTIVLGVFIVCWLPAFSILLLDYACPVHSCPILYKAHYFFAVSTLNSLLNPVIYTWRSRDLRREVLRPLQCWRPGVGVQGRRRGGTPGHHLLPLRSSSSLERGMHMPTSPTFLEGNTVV

[3] = target: Sphingosine 1-phosphate receptor 1 (Homo sapiens) (UniProt P21453); assay: Percent binding affinity to displace radioligand [3H]SIP from Sphingosine 1-phosphate receptor Edg-1 expressed in CHO cells; how it was run: as §1
Sphingosine 1-phosphate receptor 1 (Homo sapiens), sequence (P21453 whole entry): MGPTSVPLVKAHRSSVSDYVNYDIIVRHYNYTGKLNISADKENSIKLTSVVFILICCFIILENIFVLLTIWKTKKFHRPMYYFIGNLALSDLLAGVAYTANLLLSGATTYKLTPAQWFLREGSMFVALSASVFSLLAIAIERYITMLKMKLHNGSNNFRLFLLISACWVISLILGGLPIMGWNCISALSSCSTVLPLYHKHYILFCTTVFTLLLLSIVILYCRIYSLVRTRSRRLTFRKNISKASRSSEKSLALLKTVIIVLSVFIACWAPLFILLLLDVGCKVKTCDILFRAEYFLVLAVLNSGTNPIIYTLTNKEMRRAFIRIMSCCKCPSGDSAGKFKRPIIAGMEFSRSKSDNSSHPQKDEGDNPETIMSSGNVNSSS

Sphingosine 1-phosphate receptor 3 (Homo sapiens), sequence (Q99500 whole entry): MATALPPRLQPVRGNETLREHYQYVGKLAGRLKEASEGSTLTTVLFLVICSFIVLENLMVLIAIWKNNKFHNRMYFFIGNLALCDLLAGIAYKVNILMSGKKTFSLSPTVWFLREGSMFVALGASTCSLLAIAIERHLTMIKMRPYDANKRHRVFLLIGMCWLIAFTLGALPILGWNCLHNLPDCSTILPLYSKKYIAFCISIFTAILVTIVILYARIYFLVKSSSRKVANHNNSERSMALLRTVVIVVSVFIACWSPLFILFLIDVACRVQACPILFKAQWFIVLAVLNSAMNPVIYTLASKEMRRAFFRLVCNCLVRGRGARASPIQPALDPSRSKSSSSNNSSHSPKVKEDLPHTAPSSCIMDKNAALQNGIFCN

| SMILES | % binding [1] | % binding [2] | % binding [3] |
| --- | --- | --- | --- |
| CCCCCCCCCCCCCC[C@@H](N)COP(=O)(O)O | 82% | 84% |  |
| CCCCCCCCCCCCC/C=C/[C@@H](O)[C@H](COP(=O)(O)O)NC |  |  | 55.1% |
| CCCCCCCCCCCCC/C=C/[C@@H](O)[C@H](COP(=O)(O)O)NCC |  |  | 51.4% |
